The nature of data set [1]: melting temperature; fluorescence melt of hairpins on a sequencing array, two-state fit, raised by 9.35 °C to match UV melts. As to conditions: sodium 0.088 M. In a few lines: (§1)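 Melting temperature and folding enthalpy were derived from bootstrapped two-state fits. The fitted temperatures were raised by 9.35 °C to agree with UV melts, and four replicates were combined by inverse variance. The underlying data were Cy3 fluorescence images of library hairpins, with annealed Cy3 and quencher oligos, on a sequenced MiSeq flow cell in 50 mM Na-HEPES pH 8.0, 25 mM NaCl, taken in 2.5 °C steps up to 60 °C, normalised to pre-quench Cy3 and to control constructs.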

A short description of data set [2]: folding enthalpy; higher = less favourable; fluorescence melt of hairpins on a sequencing array, two-state fit. To be noted: sodium 0.088 M. The method, boiled down: as §1

Take GCTACGCGAAAGCGAAGC (((.(((....))).))): the Tm in data set [1] stood at 57.5 °C. Besides, in data set [2], the folding enthalpy was -36.7 kcal/mol.

Turning to GCTACGCGAAAGCGACGC ((..(((....)))..)), in data set [1], the Tm was 40.2 °C. For the same sequence, the folding enthalpy in data set [2] is -15.1 kcal/mol.

As to GCTACGCGAAAGCGAGC (((.(((....)))))), the Tm in data set [1] is 56.5 °C. For the same sequence, the folding enthalpy in data set [2] was -15.8 kcal/mol.

Consider GCTACGCGAAAGCGGGGC ((..(((....)))..)), for which the Tm in data set [1] amounted to 63.7 °C. Further, the folding enthalpy in data set [2] was -20.7 kcal/mol.

Consider GCTACGCGAAAGCTAAGC (((..((....))..))), for which the Tm in data set [1] was 38.8 °C. Further, the folding enthalpy in data set [2] is -13.1 kcal/mol.

Consider GCTACGGGAAACCGTGGC ((.((((....)))).)), for which the Tm in data set [1] amounted to 56.7 °C. Moreover, the folding enthalpy in data set [2] is -38.2 kcal/mol.

As for GCTACTCGAAAGAGGAGC (((.(((....))).))), the Tm in data set [1] was found to be 61.6 °C. The folding enthalpy in data set [2] was -37.4 kcal/mol.

With GCTAGACGAAAGTCAAGC (((.(((....))).))), the Tm in data set [1] turned out to be 52.7 °C. In addition, the folding enthalpy in data set [2] was -30.4 kcal/mol.

As to GCTAGACGAAAGTCGAGC (((.(((....))).))), the Tm in data set [1] came out at 60.2 °C. In addition, in data set [2], the folding enthalpy was -32.9 kcal/mol.

As for GCTAGAGGAAACTCCAGC (((.(((....))).))), the Tm in data set [1] came out at 34.8 °C. The folding enthalpy in data set [2] was -22.2 kcal/mol.

As to GCTAGCGAAAGCTCAAGC ((((((....)))..))), in data set [1], the Tm was 38 °C. Besides, in data set [2], the folding enthalpy is -14 kcal/mol.

Turning to GCTAGCGGAAACACTAGC (((((.(....).))))), the Tm in data set [1] is 45.7 °C. The folding enthalpy in data set [2] was -32.2 kcal/mol.

GCTAGCGGAAACGTTGGC ((.(.((....)).).)): the Tm in data set [1] came out at 39.6 °C. Besides, in data set [2], the folding enthalpy was -24.6 kcal/mol.

Consider GCTAGGACGAAAGTCAGC (((..(((....)))))), for which the Tm in data set [1] turned out to be 42.7 °C. Moreover, in data set [2], the folding enthalpy was -16.6 kcal/mol.

Turning to GCTAGGCGAAAGCAAAGC (((..((....))..))), the Tm in data set [1] amounted to 44.3 °C. In addition, the folding enthalpy in data set [2] is -19.2 kcal/mol.

As to GCTAGGCGAAAGCCAAGC (((.(((....))).))), in data set [1], the Tm came to 56.1 °C. Besides, the folding enthalpy in data set [2] is -40 kcal/mol.

In the case of GCTAGGCGAAAGCTTCGC ((.(.((....)).).)), the Tm in data set [1] came to 36.2 °C. Besides, in data set [2], the folding enthalpy is -13.9 kcal/mol.

Consider GCTAGGGGAAACCCTAAC (.(((((....))))).), for which, in data set [1], the Tm came to 32.1 °C. Moreover, the folding enthalpy in data set [2] was -13.4 kcal/mol.

Take GCTAGTCGAAAGACGAGC (((.(((....))).))): the Tm in data set [1] came out at 57.6 °C. The folding enthalpy in data set [2] was -35.4 kcal/mol.

For the sequence GCTAGTGAAAACTAGC ((((((....)))))), the Tm in data set [1] stood at 56.9 °C. Further, the folding enthalpy in data set [2] is -36.3 kcal/mol.

Regarding GCTATACGAAAGTAAAGC (((.(((....))).))), the Tm in data set [1] is 42.8 °C. Besides, in data set [2], the folding enthalpy is -28 kcal/mol.

With GCTATCCGAAAGGACAGC (((.(((....))).))), the Tm in data set [1] is 49 °C. Moreover, the folding enthalpy in data set [2] is -31.7 kcal/mol.

As for GCTATCGAAAGATCAGC ((((((....))).))), the Tm in data set [1] amounted to 38.2 °C. Besides, in data set [2], the folding enthalpy was -20.6 kcal/mol.

As for GCTATCGAAAGATCGAGC ((((((....)))..))), the Tm in data set [1] was found to be 29.7 °C. The folding enthalpy in data set [2] is -10.1 kcal/mol.

Turning to GCTATCGAAAGATGAGC ((((((....))).))), in data set [1], the Tm is 37.4 °C. Also, the folding enthalpy in data set [2] is -27.1 kcal/mol.

As to GCTATCGAAAGATTAAGC ((((((....)))..))), the Tm in data set [1] was found to be 34.6 °C. The folding enthalpy in data set [2] was -17.1 kcal/mol.

Take GCTATCGGAAACAATAGC (((((.(....).))))): the Tm in data set [1] came to 35.1 °C. Also, the folding enthalpy in data set [2] is -18.3 kcal/mol.

For GCTATCTCGAAAGAGAGC (((..(((....)))))), the Tm in data set [1] turned out to be 37.2 °C. The folding enthalpy in data set [2] is -16.7 kcal/mol.

As to GCTATGCGAAAGCAACGC ((..(((....)))..)), in data set [1], the Tm came to 39.1 °C. In data set [2], the folding enthalpy is -10.5 kcal/mol.

GCTATGCGAAAGCAATGC ((..(((....)))..)): the Tm in data set [1] is 47.7 °C. In addition, in data set [2], the folding enthalpy is -16.5 kcal/mol.
